Compound activity (PubChem BioAssay)
This is a sample that favours compounds with a hit; in the whole collection about 5.5% have one here.
WT yeast gro inh: growth inhibition of WT strain, primary screen, mitochondrial fusion inhibitor project, WT and mutant strains, chemical genetic | inhibition, % at 10 µM | AID 1362, 2008 | 190,000 tested, 2.1% active | mitochondrial fusion phenotypic screen; in the data active = inhibition above about 58%; tested in S. cerevisiae
Yeast lifespan up: compounds extending yeast replicative lifespan, primary screen, S. cerevisiae, OD615. AID 775, 2007. 130,000 tested, 0.68% active. S. cerevisiae growth with nicotinamide; deaD strain in restrictive glucose medium. inhibition of the nicotinamide effect, % at 10 µM;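 active = inhibition above a set limit, placed 3 SD over the median of all compounds, cut at about 26% in these data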;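 note: 0% = nicotinamide-treated wells and 100% = cells grown without nicotinamide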
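Assay system: engineered S. cerevisiae DeaD replicative-lifespan strain, galactose-grown log-phase cells; Buffer or medium: CSMM-D glucose medium, restrictive; Probe or stimulus: nicotinamide 1.5 mM; Compound: single dose 10 µM compound, 0.25% DMSO; Schedule: 4 h preincubation then 48 h treatment at 30 °C; Technique: OD615 measurement.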
RAM network inh: inhibitors of the yeast RAM network, primary screen, dse1pr::URA3 reporter, 5-FOA selection. S. cerevisiae dse1pr::URA3 reporter, 5-FOA growth OD615, 2 d; analog-sensitive cbk1-as2 kinase mutant strain. inhibition, % at 50 µM. 190,000 tested, 1.8% active. AID 868, 2007;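 active = inhibition above a set limit, 3 SD over mean compound inhibition, cut at about 8.4% in these data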;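 note: 0% = DMSO-only wells with no growth and 100% = 10 µM 1-NA-PP1 full growth; inhibition rescues growth on 5-FOA so higher OD means more RAM inhibition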
Cl transport mod: KCC2 cotransporter modulators, thallium flux, primary screen, cell-based, HEK293 KCC2, FluoZin-2 fluorescence, MLSMR. Solute carrier family 12 member 5 (Homo sapiens), Q9H2X9. KCC2 cells, thallium flux FluoZin-2 fluorescence. B-score of Tl+ flux slope (higher = more flux/activation; lower = inhibition) at 10 µM. 190,000 tested, 2.2% active;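 active = thallium flux slope and its plate-corrected score both differing from the plate sample mean at a set confidence after two filtering rounds, in either direction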;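 note: slope of fluorescence scaled to starting intensity during 10 to 20 s after thallium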
Target sequence (Q9H2X9 whole entry, looked up): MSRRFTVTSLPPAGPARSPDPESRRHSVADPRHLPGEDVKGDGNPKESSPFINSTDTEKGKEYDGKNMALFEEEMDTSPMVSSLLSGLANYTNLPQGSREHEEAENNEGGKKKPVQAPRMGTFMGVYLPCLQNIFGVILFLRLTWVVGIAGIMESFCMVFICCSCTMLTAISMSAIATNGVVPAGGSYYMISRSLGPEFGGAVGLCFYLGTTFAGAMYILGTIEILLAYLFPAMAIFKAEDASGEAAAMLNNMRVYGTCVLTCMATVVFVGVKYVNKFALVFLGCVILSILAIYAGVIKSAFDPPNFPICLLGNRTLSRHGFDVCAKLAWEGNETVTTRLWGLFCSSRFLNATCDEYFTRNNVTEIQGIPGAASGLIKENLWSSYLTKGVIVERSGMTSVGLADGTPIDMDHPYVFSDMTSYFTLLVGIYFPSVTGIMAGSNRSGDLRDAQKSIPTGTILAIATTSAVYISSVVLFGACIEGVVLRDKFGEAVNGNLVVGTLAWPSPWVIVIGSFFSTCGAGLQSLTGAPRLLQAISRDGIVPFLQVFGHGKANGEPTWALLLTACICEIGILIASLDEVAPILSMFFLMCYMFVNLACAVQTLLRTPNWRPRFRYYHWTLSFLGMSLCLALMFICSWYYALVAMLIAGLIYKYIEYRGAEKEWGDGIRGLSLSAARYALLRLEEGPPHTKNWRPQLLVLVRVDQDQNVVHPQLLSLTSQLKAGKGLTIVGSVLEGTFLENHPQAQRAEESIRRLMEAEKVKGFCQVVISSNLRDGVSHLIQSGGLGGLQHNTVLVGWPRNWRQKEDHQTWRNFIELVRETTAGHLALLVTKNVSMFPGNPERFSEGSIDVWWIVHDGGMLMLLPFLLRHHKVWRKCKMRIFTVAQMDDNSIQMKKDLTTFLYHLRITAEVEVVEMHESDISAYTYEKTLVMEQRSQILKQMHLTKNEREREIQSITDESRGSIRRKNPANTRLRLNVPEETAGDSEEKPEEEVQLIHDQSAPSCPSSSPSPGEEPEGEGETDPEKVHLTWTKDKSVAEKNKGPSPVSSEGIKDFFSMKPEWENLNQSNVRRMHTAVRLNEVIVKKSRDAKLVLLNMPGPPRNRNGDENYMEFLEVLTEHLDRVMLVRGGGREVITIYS
BB579 growth dn: growth inhibitors of yeast BB579 in restrictive medium, primary screen, yeast lifespan-shortening project, S. cerevisiae; OD615, 48 h; inhibition, % at 10 µM; 140,000 tested, 0.51% active; AID 804, 2007;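 active = inhibition above a set limit, 3 SD over the mean compound inhibition, cut at about 44% in these data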
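Material: Saccharomyces cerevisiae DeaD strain BB579, replicative lifespan model yeast; buffer or medium: CSMM-D restrictive synthetic medium containing dextrose (glucose); compound: 10 µM single dose, DMSO 0.25%; timing: 48 h compound exposure at 30 °C after 4 h preincubation; signal: turbidity as optical density at 615 nm; benchmarks: positive control amphotericin B 10 µg/mL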
* = called active by the depositor; · = no result shown.

SMILES | WT yeast gro inh | Yeast lifespan up | RAM network inh | Cl transport mod | BB579 growth dn
Cc1cccc(NC(=S)Nc2cccc(C)n2)n1 | · | · | · | 0.0127 | ·
Cc1ccccc1NC(=S)N(Cc1cccs1)C1CCCC1 | 12.9 | · | 0.0 | 3.58 | ·
CCN(C(C)=O)c1ccc(Oc2nc(OC)cc(OC)n2)cc1 | -18.8 | · | 0.8 | -0.0336 | ·
CC(=O)[C@H]1[C@@H]2C(=O)N(c3cccc(Cl)c3)C(=O)[C@@H]2[C@H]2c3ccccc3C=CN21 | -48.8 | -8.6 | 2.0 | · | -47.6
Cc1cccc(-c2nnc3sc(-c4ccccc4C)nn23)c1 | 68.5* | -8.1 | 0.2 | -1.97 | 43.9*
CC(C)(C)c1cc(CCC(=O)NNC(=O)c2ccco2)cc(C(C)(C)C)c1O | -11.3 | 0.3 | -0.8 | 0.0472 | 19.0
COc1ccc(/C=N/NC(=O)c2ccn[nH]2)cc1COc1ccc(Cl)cc1Cl | 72.7* | -10.5 | 2.1 | · | -29.4
COc1cc(C2CC(=O)c3cnc(N4CCN(Cc5ccccc5)CC4)nc3C2)cc(OC)c1OC (configuration not stated) | 1.5 | -25.6 | 4.2 | -0.504 | -21.2
COc1ccccc1-c1nc(C#N)c(N2CCc3ccccc3C2)o1 | -4.4 | -22.8 | 10.4* | · | -58.6
CCOc1ccc(NS(=O)(=O)c2ccc(NS(C)(=O)=O)cc2)cc1 | -6.0 | -17.7 | 0.3 | -0.518 | 2.0
CCOC(=O)c1c(NC(=S)NCCc2ccccc2)sc2c1CC(C(C)C)OC2 (configuration not stated) | 3.1 | -3.1 | 3.9 | 8.93* | -22.7
COc1ccc(NC(=O)CC(CC(=O)O)c2cc(OC)c(OC)c(OC)c2)cc1 (configuration not stated) | · | · | · | 0.0317 | ·
COCCCNC(=O)/C(C#N)=C/c1ccc(OCC(=O)O)c(OC)c1 | 11.2 | 0.6 | 0.9 | 1.7 | -27.2
O=C(NNC(=O)c1sccc1-n1cccc1)c1ccc(Cl)cc1 | 18.9 | -4.3 | 4.2 | 15.1* | -59.5
CC(=O)C(C)Oc1cc(C)cc2oc(=O)c(C)c(C)c12 (configuration not stated) | 2.5 | -23.4 | 2.0 | 0.274 | -37.4
COc1ccccc1NC(=S)N(Cc1ccccc1)Cc1ccccn1 | 57.4 | -2.4 | 3.0 | -1.65 | 3.5
CCC(C)NC(=S)N1CCN(C(c2ccccc2)c2ccccc2)CC1 (configuration not stated) | 69.2* | 1.1 | -0.7 | -0.658 | -6.8
Cc1ccc(C2CC(C(F)(F)F)n3nc(C(=O)Nc4c(C)n(C)n(-c5ccccc5)c4=O)cc3N2)cc1 (configuration not stated) | -4.7 | · | 9.9* | 0.757 | ·
Cc1cc(C)c(Cc2c(C)nc3c(C(=O)NCc4ccco4)cnn3c2C)c(C)c1 | 62.7* | 16.4 | 3.9 | -1.27 | -33.5
Brc1ccc(-c2nnc(Cc3ccccc3)o2)cc1 | · | · | · | -2.2 | ·
c1ccc(-c2ccc(-c3nc(-c4ccccn4)no3)cc2)cc1 | 77.9* | -10.1 | 5.5 | · | -6.2
Cc1nn(C(C)C(=O)NCC2CCCO2)c(=O)c2cc3occc3n12 (configuration not stated) | 61.2* | -8.0 | 0.4 | 1.57 | -27.4
CC(C)(C)NC(=O)C(=O)NNC(=O)COc1ccc(Br)cc1 | 5.6 | 2.1 | 0.7 | 20.2* | -24.9
COc1ccc(Cl)cc1NC(=S)NCCC(c1ccccc1)c1ccccc1 | 46.2 | -9.3 | -0.1 | -0.379 | 7.3
Cc1cc(NC(=S)N(Cc2cccc(Br)c2)CC2CCC(C(=O)O)CC2)ccc1Cl (configuration not stated) | 71.0* | · | 3.8 | -1.88 | ·
SMILES | WT yeast gro inh | Yeast lifespan up | RAM network inh | Cl transport mod | BB579 growth dn
O=C(CCc1c[nH]c2ccccc12)NCc1ccc2c(c1)OCO2 | -3.4 | -5.3 | 0.5 | 0.214 | -15.3
COc1ccc(N(C)C(=S)Nc2ccc3nc(C)c(C)nc3c2)cc1 | -9.4 | 42.5* | -0.2 | 0.0667 | 4.8
FC(F)(F)c1ccnc(NCc2ccco2)n1 | · | · | · | -0.849 | ·
c1ccc(CN2CCN(C3=Nc4cccc5cccc3c45)CC2)cc1 | 2.0 | -3.4 | 0.4 | -0.6 | -45.6
CC[n+]1ccc(/C=C/c2ccc(N(C)C)cc2)c2ccccc21 | 86.6* | · | 3.2 | -1.28 | ·
CCOCCCNC(=O)C(c1ccccc1)N(Cc1ccc2c(c1)OCO2)C(=O)c1ccccc1O (configuration not stated) | 0.4 | · | 0.4 | -1.58 | ·
CCCCNC(=O)/C=C/c1ccc(OC)c(Br)c1 | -6.9 | -8.0 | 9.6* | 0.394 | -15.8
COc1ccc(NC(=O)N2CCN(C(=O)C(Cc3ccc(F)cc3)NC(C)=O)CC2)cc1 (configuration not stated) | -9.3 | · | 0.1 | -0.326 | ·
O=C(Nc1scc(-c2ccc(F)cc2)c1C(=O)O)c1ccco1 | -17.4 | 97.3* | 3.6 | · | -18.5
COC(=O)c1sc(-c2ccccc2)cc1NC(=O)c1ccc(OC)cc1 | 3.6 | -2.8 | 8.7* | 0.787 | -28.2
CCOC(=O)C1CCN(c2c(C(=O)c3ccccc3)cnc3ccc(CC)cc23)CC1 | 75.5* | · | 2.6 | -0.472 | ·
Cc1ccsc1/C=N/NC(=S)NCCc1ccccc1 | 69.0* | · | 2.0 | 3.58 | ·
COc1cccc(C2C(C(C)=O)=C(O)C(=O)N2CCc2c[nH]c3ccccc23)c1 (configuration not stated) | -0.7 | -5.8 | 1.7 | · | -30.7
N#CC1=C(N)C2=CCCC[C@H]2[C@H](c2ccccc2)C1(C#N)C#N | 11.9 | 3.5 | 1.1 | -1.1 | -2.8
CCOC(=O)/C(=C/c1ccc(OC(=O)c2ccccc2)cc1)C(C)=O | 5.7 | 32.6* | 1.7 | -0.021 | 17.4
Fc1ccc(-c2csc(N3CCC(c4ccccc4)C3)n2)cc1 (configuration not stated) | 41.6 | -14.4 | 3.4 | 1.22 | -6.4
Cc1cccc(CSCCNC(=S)Nc2ccccc2)c1 | 71.2* | -6.0 | 0.8 | -0.0354 | -31.3
COc1ccc([N+](=O)[O-])cc1NC(=O)CSc1ccc2ccccc2c1 | 18.4 | 1.1 | 8.4* | 0.71 | -26.7
Cc1ccc(-c2cc(C(=O)N3CCCC3)no2)cc1 | -10.1 | -18.4 | -0.3 | 0.151 | -4.3
COc1ccc(C/C(O)=C(\C#N)c2nc3ccccc3s2)cc1 | 17.0 | 46.6 | 0.7 | -1.06 | -74.0
Cc1ccc(NC(=O)c2ccc(N/N=C/c3cccc(O)c3)c([N+](=O)[O-])c2)cc1 | -0.6 | -10.6 | 9.0* | · | -12.4
CNC(=S)N1CCN(C(c2ccccc2)c2ccccc2)CC1 | 70.3* | · | 1.2 | -1.44 | ·
CCOc1ccc2c(c1)c(N=Nc1cccc(C(=O)O)c1)c(O)n2C | -19.6 | 6.1 | 10.4* | -0.219 | -47.8
Cc1ccc(C)c(NC(=O)c2ccccc2O)c1 | 48.6 | -17.4 | 0.2 | -0.931 | -10.1
CCCc1nc(Nc2nc3ccccc3o2)nc(C)c1C(=O)OCC | 0.0 | -3.5 | 10.6* | -0.284 | -57.5
